The values that follow come from ChEMBL document CHEMBL4414600, “Discovery of a Furanopyrimidine-Based Epidermal Growth Factor Receptor Inhibitor (DBPR112) as a Clinical Candidate for the Treatment of Non-Small Cell Lung Cancer” (J Med Chem, 2019).

Calls of active or inactive are those of the source. The rule behind the calls is not given here. Some results are limits rather than exact numbers.

Data set [1] deals with Epidermal growth factor receptor (Homo sapiens, UniProt P00533).
The target of data set [2] is Epidermal growth factor receptor (Homo sapiens, UniProt P00533, L858R/T790M).
Data set [3] relates to HCC827. The data set can be described thus: Cytotoxicity in human HCC827 cells assessed as reduction in cell viability incubated for 96 hrs by MTS method. Format: functional. (In general: Formazan colour is commonly taken as a measure of viable cells.)
Data set [4] has as its system NCI-H1975. The data set can be described thus: Cytotoxicity in human NCI-H1975 cells assessed as reduction in cell viability incubated for 96 hrs by MTS method. In kind it is functional.
Data set [5] is described as follows: Half life in rat at 5 mg/kg, iv. Format: ADME, organism-based. The following applies: in vivo.
A short description of data set [6]: Clearance in rat at 5 mg/kg, iv. In kind it is ADME, organism-based. The settings on record: in vivo.
The nature of data set [7]: Volume of distribution at steady state in rat at 5 mg/kg, iv. Format: ADME, organism-based. The following applies: in vivo, read-out: Vdss.
Data set [8] in a line: AUC (0 to infinity) in rat at 5 mg/kg, iv. In kind it is ADME, organism-based. Also noted: dose 5 mg/kg, time infinity, route intravenous. The following applies: in vivo.
Data set [9] in a line: Cmax in rat at 20 mg/kg, po. Format: ADME, organism-based. Also noted: dose 20 mg/kg, route oral. The following applies: in vivo. In a few lines: (§1)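 Rat pharmacokinetics: single IV injection at 5 mg/kg or oral dosing at 20 mg/kg (23.6 mg/kg oral for one compound). Plasma parameters t1/2, CL, Vss, AUC(0-inf), Cmax, Tmax and oral bioavailability F were derived from the concentration–time profiles.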

The nature of data set [10]: Tmax in rat at 20 mg/kg, po. Format: ADME, organism-based. The following applies: in vivo. In a few lines:
as §1

A short description of data set [11]: AUC (0 to infinity) in rat at 20 mg/kg, po. More on the design: dose 20 mg/kg, route oral, time infinity. Format: ADME, organism-based. The following applies: in vivo. The procedure, abridged: as §1
A short description of data set [12]: Oral bioavailability in rat at 20 mg/kg. Format: ADME, organism-based. The following applies: in vivo. The procedure, abridged:
as §1

Data set [13] in a line: Half life in rat at 20 mg/kg, po. Format: ADME, organism-based. The settings on record: in vivo. The procedure, abridged: as §1
A short description of data set [14]: Inhibition of GST-tagged human EGFR D770GY mutant using poly(Glu, Tyr) 4:1 substrate incubated for 120 mins by kinase-Glo plus luminescent kinase assay. In general terms: Kinase-Glo reads ATP consumption through a luciferase reaction.
Data set [15] in a line: Inhibition of GST-tagged human HER2 V777_G778insCG mutant mutant using poly(Glu, Tyr) 4:1 substrate incubated for 120 mins by kinase-Glo plus luminescent kinase assay.
Data set [16] has as its system A-431. The data set can be described thus: Cytotoxicity in human A431 cells assessed as reduction in cell viability incubated for 96 hrs by MTS method. Format: functional.
Data set [17] can be described thus: Toxicity in ICR mouse assessed as induction of fur loss in nose and abdomen area at 100 mg/kg, po QD for 2 weeks. The following applies: in vivo, 336 h. In kind it is organism-based.
The nature of data set [18]: Toxicity in ICR mouse assessed as induction of skin rash at 100 mg/kg, po QD for 2 weeks. The settings on record: in vivo, 336 h. Format: organism-based.
Data set [19] in a line: Toxicity in athymic NU-Fox1nu nude mouse xenografted with human HCC827 cells assessed as induction of body weight loss at 20 mg/kg, po dosed via gavage for 5 days/week for 2 consecutive weeks. Format: organism-based. The settings on record: in vivo, 120 h. In a few lines: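 Male athymic NU-Fox1nu nude mice, 6–8 weeks old, were inoculated subcutaneously at the left flank with 5x10^6 HCC827 (exon 19 Del E746_A750) cells. Oral gavage began at a mean tumor size of about 500 mm³, in 1% methylcellulose/0.5% Tween 80/98.5% water, once daily on days 1-5 and 8-12. Tumor volume (V = 0.5 a × b², caliper) and body weight were tracked.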
For orientation: In xenograft studies the graft and the host belong to different species.

The subject of data set [20] is NCI-H1975. The data set can be described thus: Antitumor activity against human NCI-H1975 cells xenografted in nude BALB/c mouse assessed as inhibition of tumor growth at 15 mg/kg, po QD for 15 days relative to control. In kind it is functional. The following applies: 360 h, read-out: TGI. The procedure, abridged:
(§2)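 H1975 cells were grown in RPMI1640 with 10% heat-inactivated FBS at 37 °C, 5% CO2, and passaged by trypsin-EDTA. 5x10^6 cells in 0.1 ml PBS were injected subcutaneously at the right flank of BALB/c nude mice. Oral QD dosing for 15 days began at a mean tumor size of 147 mm³, n = 5 per group.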

Data set [21] can be described thus: Toxicity in nude BALB/c mouse xenografted with human NCI-H1975 cells assessed as induction of body weight loss at 15 mg/kg, po QD for 15 days relative to control. Format: organism-based. The following applies: in vivo, 360 h. In a few lines:
as §2

The nature of data set [22]: Toxicity in nude BALB/c mouse xenografted with human NCI-H1975 cells assessed as drug tolerability at 15 mg/kg, po QD for 15 days relative to control. Format: organism-based. The settings on record: in vivo, 360 h. In a few lines: as §2
Data set [23] has as its system HCC827. The following applies: Homo sapiens.

Sequence of Epidermal growth factor receptor (Homo sapiens, UniProt P00533, L858R/T790M) (P00533 25-1210 T790M/L858R limits assumed): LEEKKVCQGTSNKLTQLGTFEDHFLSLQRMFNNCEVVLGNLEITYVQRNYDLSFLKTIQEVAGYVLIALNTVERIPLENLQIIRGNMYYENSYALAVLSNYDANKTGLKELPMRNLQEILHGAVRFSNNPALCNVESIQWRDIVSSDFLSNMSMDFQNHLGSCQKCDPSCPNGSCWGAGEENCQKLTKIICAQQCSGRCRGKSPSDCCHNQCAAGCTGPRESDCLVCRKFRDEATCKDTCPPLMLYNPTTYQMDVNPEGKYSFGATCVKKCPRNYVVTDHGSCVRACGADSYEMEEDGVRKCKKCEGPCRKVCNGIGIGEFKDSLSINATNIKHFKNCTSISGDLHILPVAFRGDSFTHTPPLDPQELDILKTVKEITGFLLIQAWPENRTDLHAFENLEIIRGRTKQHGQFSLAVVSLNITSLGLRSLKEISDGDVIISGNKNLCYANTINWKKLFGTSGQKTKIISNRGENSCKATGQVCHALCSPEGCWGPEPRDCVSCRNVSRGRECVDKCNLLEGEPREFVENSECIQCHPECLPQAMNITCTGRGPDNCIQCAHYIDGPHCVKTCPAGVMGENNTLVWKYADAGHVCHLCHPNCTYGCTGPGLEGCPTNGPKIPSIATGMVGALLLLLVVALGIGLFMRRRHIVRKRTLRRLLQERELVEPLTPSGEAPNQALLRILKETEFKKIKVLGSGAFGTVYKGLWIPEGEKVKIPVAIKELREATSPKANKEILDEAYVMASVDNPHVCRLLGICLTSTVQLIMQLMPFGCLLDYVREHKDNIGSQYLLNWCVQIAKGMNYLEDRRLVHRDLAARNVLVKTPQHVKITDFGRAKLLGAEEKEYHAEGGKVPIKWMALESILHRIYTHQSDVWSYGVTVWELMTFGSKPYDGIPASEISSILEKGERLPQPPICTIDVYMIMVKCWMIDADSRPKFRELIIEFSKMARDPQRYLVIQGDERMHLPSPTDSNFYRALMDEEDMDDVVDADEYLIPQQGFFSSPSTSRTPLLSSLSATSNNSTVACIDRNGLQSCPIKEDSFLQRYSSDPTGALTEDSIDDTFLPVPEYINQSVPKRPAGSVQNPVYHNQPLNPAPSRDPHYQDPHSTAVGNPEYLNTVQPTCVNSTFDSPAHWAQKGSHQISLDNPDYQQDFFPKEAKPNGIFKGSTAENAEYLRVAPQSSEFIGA
Sequence of Epidermal growth factor receptor (Homo sapiens, UniProt P00533) (P00533 whole entry): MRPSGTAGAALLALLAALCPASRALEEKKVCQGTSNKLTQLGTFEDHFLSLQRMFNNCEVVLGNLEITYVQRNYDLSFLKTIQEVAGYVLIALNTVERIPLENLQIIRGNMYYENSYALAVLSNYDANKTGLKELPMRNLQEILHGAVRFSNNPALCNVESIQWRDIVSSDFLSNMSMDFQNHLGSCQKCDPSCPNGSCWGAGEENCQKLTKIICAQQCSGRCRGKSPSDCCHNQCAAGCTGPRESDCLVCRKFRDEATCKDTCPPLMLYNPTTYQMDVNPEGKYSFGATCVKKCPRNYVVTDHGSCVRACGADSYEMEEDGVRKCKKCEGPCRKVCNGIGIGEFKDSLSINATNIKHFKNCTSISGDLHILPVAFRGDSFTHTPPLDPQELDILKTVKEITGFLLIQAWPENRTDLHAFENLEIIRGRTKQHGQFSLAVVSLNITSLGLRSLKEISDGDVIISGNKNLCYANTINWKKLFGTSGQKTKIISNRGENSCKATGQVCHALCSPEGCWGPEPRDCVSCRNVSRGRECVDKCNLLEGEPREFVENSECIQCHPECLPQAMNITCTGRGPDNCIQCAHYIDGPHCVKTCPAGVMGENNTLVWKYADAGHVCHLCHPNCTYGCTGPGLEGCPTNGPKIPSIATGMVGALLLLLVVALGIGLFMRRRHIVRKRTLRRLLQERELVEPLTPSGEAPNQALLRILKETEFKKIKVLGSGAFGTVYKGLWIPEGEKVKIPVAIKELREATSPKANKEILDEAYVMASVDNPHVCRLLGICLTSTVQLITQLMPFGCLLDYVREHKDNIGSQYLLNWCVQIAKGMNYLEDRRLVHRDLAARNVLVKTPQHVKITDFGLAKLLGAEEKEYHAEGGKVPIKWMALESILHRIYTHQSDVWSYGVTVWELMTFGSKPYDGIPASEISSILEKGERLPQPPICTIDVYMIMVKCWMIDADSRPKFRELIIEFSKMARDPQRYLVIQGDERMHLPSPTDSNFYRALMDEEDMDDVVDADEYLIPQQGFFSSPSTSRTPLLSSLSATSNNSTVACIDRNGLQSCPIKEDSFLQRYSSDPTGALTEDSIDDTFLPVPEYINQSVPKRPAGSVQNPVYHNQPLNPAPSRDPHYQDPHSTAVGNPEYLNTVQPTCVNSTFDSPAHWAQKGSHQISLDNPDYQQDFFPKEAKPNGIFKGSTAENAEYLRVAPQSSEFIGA

Take `O=C(/C=C/c1ccccc1)Nc1cccc(-c2c(-c3ccccc3)oc3ncnc(N[C@H](CO)c4ccccc4)c23)c1`: the IC50 (in general, the point on the concentration scale where inhibition reaches its midpoint) is 5000 nM in data set [1] and greater than 10000 nM in data set [2]. Moreover, the 50% cytotoxic concentration (CC50) (usually the concentration giving 50% cytotoxicity) in data set [3] (Homo sapiens, HCC827, 96 h) was 1780 nM; in [4] (Homo sapiens, NCI-H1975, 96 h), greater than 20000 nM.
Taken in the same sequence, the figures for `CCN(C/C=C/C(=O)Nc1cccc(-c2c(-c3ccccc3)oc3ncnc(N[C@H](CO)c4ccccc4)c23)c1)CCO` were 13 nM, 117 nM, 19 nM and 2410 nM.
Consider `C=CC(=O)Nc1cccc(-c2c(-c3ccccc3)oc3ncnc(N[C@H](CO)c4ccccc4)c23)c1`, for which the CC50 in [3] came out at 24 nM; in data set [4], 1260 nM. In addition, the figures for the half-life in data set [5] and in data set [13] were 0.5 h and 0.9 h, respectively. Also, the clearance (as a rule, a measure of how efficiently the substance is removed, as volume per time) in data set [6] turned out to be 4.59 L/h/kg. Besides, the Vd in data set [7] is 2.3 L/kg. The AUC(0-inf) (commonly total exposure, with the tail of the curve extrapolated) in data set [8] turned out to be 1.1 µg·h/mL; in [11], 0.303 µg·h/mL. Also, the Cmax (as a rule, the highest concentration seen after dosing) in [9] worked out at 0.193 µg/mL. Moreover, the Tmax – broadly, the time at which the peak concentration occurs – in [10] was determined as 1.2 h. Besides, the bioavailability (as a rule, the share of a dose that reaches the circulation, judged against a reference dose that is usually intravenous) in [12] stood at 5.5%.
With `C=CC(=O)Nc1cccc(-c2csc3ncnc(N[C@H](CO)c4ccccc4)c23)c1`, the results for the IC50 in data set [1] and in data set [2] were 82 nM and 2320 nM, respectively. For the same molecule, the CC50 was 56 nM in data set [3] (Homo sapiens, HCC827, 96 h) and greater than 20000 nM in data set [4] (Homo sapiens, NCI-H1975, 96 h).
As to `CN(C)C/C=C/C(=O)Nc1cccc(-c2c(-c3ccccc3)oc3ncnc(N[C@@H](CO)c4ccccc4)c23)c1`, the CC50 in data set [3] was 1050 nM.
Take `C=CC(=O)Nc1cccc(-c2c(C)sc3ncnc(N[C@H](CO)c4ccccc4)c23)c1`: the values for the 50% inhibitory concentration (IC50) in data set [1] and in [2] were 107 nM and 1260 nM, respectively. The CC50 was found to be 35 nM in data set [3] (Homo sapiens, HCC827, 96 h) and 12600 nM in data set [4] (Homo sapiens, NCI-H1975, 96 h).
As for `C=CC(=O)Nc1cc(Nc2nccc(-c3cn(C)c4ccccc34)n2)c(OC)cc1N(C)CCN(C)C` [OSIMERTINIB], the IC50 was 0.858 nM in data set [14] and 3.31 nM in data set [15]. The CC50 in data set [16] amounted to […].
With `C=CC(=O)Nc1cccc(-c2c(C)oc3ncnc(N[C@H](CO)c4ccccc4)c23)c1`, the IC50 in data set [1] was determined as 62 nM; in [2] it was 1320 nM. Also, the 50% cytotoxic concentration (CC50) in [3] (Homo sapiens, HCC827, 96 h) was 46 nM; in data set [4] (Homo sapiens, NCI-H1975, 96 h), greater than 20000 nM.
On to `CN(C)C/C=C/C(=O)Nc1cc2c(Nc3ccc(F)c(Cl)c3)ncnc2cc1O[C@H]1CCOC1` [AFATINIB], for which the CC50 in data set [3] (Homo sapiens, HCC827, 96 h) turned out to be 14 nM; in [4] (Homo sapiens, NCI-H1975, 96 h), 224 nM. Besides, the Activity entry was “Toxic” in data set [17]; “Toxic” in data set [18]; 5% in [19]; “Non-Toxic” in [21]; “Non-Toxic” in [22]. In data set [20], the inhibition in vivo at 15 mg/kg was found to be 65%. Also, the half-life (in general, how long it takes for the measured level to halve) in data set [5] was 5.7 h; in [13], 6 h. The same molecule displayed a clearance in data set [6] of 4.75 L/h/kg. Moreover, the Vd in data set [7] came out at 28.7 L/kg. Besides, the AUC(0-inf) stood at 1.06 µg·h/mL in data set [8] and 0.676 µg·h/mL in data set [11]. In data set [9], this molecule came in with a Cmax of 0.0752 µg/mL. Moreover, in data set [10], the Tmax was determined as 4.2 h. Further, the bioavailability in data set [12] turned out to be 15.9%. Further, in [23], the TGI entry was “Active”.
Take `C=CC(=O)Nc1cccc(-c2c(-c3ccccc3OC)oc3ncnc(N[C@H](CO)c4ccccc4)c23)c1`: the CC50 in data set [3] (Homo sapiens, HCC827, 96 h) was 34 nM; in data set [4] (Homo sapiens, NCI-H1975, 96 h) it was 4080 nM; in data set [16] (Homo sapiens, A-431, 96 h), greater than 8010 nM. For the same molecule, the IC50 in data set [14] is 0.295 nM; in data set [15] it was 5.2 nM.
Consider `C=CC(=O)Nc1cccc(-c2coc3ncnc(N[C@H](CO)c4ccccc4)c23)c1`, for which the results for the IC50 in [1] and in data set [2] were 159 nM and greater than 10000 nM, respectively. Further, the CC50 in data set [3] (Homo sapiens, HCC827, 96 h) is 744 nM; in data set [4] (Homo sapiens, NCI-H1975, 96 h), greater than 20000 nM.
Regarding `C=CC(=O)Nc1cccc(-c2c(Cl)sc3ncnc(N[C@H](CO)c4ccccc4)c23)c1`, the IC50 in [1] came out at 81 nM; in [2], 1080 nM. Further, the CC50 in data set [3] (Homo sapiens, HCC827, 96 h) is 51 nM; in [4] (Homo sapiens, NCI-H1975, 96 h) it was 8660 nM.
Consider `C=CC(=O)N1CCC(Oc2cc3c(Nc4ccc(Cl)c(Cl)c4F)ncnc3cc2OC)CC1` [POZIOTINIB], for which the IC50 in [14] stood at 0.082 nM; in data set [15], 0.206 nM. Moreover, in [16] (Homo sapiens, A-431, 96 h), the CC50 turned out to be 31 nM.
